A short description of assay [1]: Inhibition of bovine brain tubulin polymerization after 20 mins by turbidimetric analysis. The arrangement: species or system Bos taurus. The procedure, abridged: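 Bovine brain tubulin 10 µM (1 mg/mL) in 0.8 M monosodium glutamate pH 6.6, 4% DMSO, with varying compound, preincubated 15 min at 30 °C. Chilled, GTP added to 0.4 mM, then temperature jumped 0→30 °C. Turbidity followed at 350 nm for 30 min.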

For another assay, the system named is DU-145. The assay is described as follows: Cytotoxicity against human DU145 cells after 48 hrs by SRB assay. It is filed as functional. As to conditions: DU-145, 48 h. The procedure, abridged: (§1)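 Cells in 5% FBS/RPMI1640 with 1% gentamicin, plated and grown 24 h, then given serial compound dilutions for 48 h. Fixed with trichloroacetic acid, stained with sulforhodamine B, read by optical density.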
(In general: In SRB staining, fixed cells bind dye roughly in proportion to their protein.)

Assay [2] addresses T1, Tubulin (Homo sapiens) (UniProt P68371+Q9H4B7+P0DPH7+P68366+Q13509+Q71U36+P04350+Q3ZCM7+P07437+P68363+Q9BQE3+Q6PEY2+Q13885+Q9BVA1+Q9BUF5). Put plainly: Displacement of [3H]colchicine from tubulin (unknown origin) at 5 uM after 10 mins by scintillation counting analysis. It is filed as protein-complex assay. The procedure, abridged: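 Mixtures: 1.0 µM tubulin, 5.0 µM [3H]colchicine, 5% DMSO, inhibitor 5.0 µM, with 1.0 M monosodium glutamate pH 6.6, 0.5 mg/mL BSA, 0.1 M glucose-1-phosphate, 1.0 mM MgCl2, 1.0 mM GTP. 10 min at 37 °C, stopped with ice-cold water, filtered on DEAE-cellulose, scintillation counted. Percent inhibition versus no-inhibitor control.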
(In general: Loss of bound radioactivity is the signal in a displacement assay; it reports binding, not function.)

For the next assay, the system named is SK-OV-3. The assay is described as follows: Cytotoxicity against human SKOV3 cells after 48 hrs by SRB assay. It is filed as functional. As to conditions: SK-OV-3, 48 h. Summed up:
as §1

A further assay has as its system NCI-H460. The assay is described as follows: Cytotoxicity against human NCI-H460 cells after 48 hrs by SRB assay. It is filed as functional. To be noted: NCI-H460, 48 h. The procedure, abridged:
as §1

Assay [3] addresses T1, Tubulin (Homo sapiens). Put plainly: Displacement of [3H]colchicine from tubulin (unknown origin) at 1 uM after 10 mins by scintillation counting analysis. Type of assay: protein-complex assay. The procedure, abridged:
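Tubulin 1.0 µM incubated 10 min at 37 °C with 5.0 µM [3H]colchicine, 5% (v/v) DMSO and inhibitor at 1.0 µM, in 1.0 M monosodium glutamate pH 6.6, 0.5 mg/mL BSA, 0.1 M glucose-1-phosphate, 1.0 mM MgCl2, 1.0 mM GTP. Stopped with ice-cold water, DEAE-cellulose filter stacks, scintillation counting next day; percent inhibition versus no-inhibitor control.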

Drawing on ChEMBL document CHEMBL2440086 (Bioorg Med Chem, 2013), this text covers IC50, GI50 and inhibition for 13 compounds.

Some results are limits rather than exact numbers.

Usually IC50 stands for the midpoint of a concentration-inhibition curve. A lower IC50 goes with greater potency in that assay. The GI50 is the concentration at which growth is held to half of that of the control. By inhibition is commonly meant how much of the control response was suppressed. In assay [1], `COc1ccc2c(C(=O)c3cc(C(F)(F)F)cc(C(F)(F)F)c3)c(-c3ccc(OC)c(O)c3)[nH]c2c1` returned an IC50 of 3.1 µM. In addition, the GI50 with DU-145 amounted to 3.01 µM; in the assay with SK-OV-3 it was 1.45 µM; in the assay with NCI-H460, 2.86 µM. For the same compound, the inhibition at Tubulin (Homo sapiens) [2] stood at 26%.
Take `COc1ccc2c(C(=O)c3cc([N+](=O)[O-])cc([N+](=O)[O-])c3)c(-c3ccc(OC)c(O)c3)[nH]c2c1`: in assay [1], the IC50 was above 20 µM. Further, the GI50 with DU-145 came to 5.52 µM; with SK-OV-3 it was 4.35 µM; in the assay with NCI-H460, 4.08 µM.
`COc1ccc2c(C(=O)c3cccc(OC(F)(F)F)c3)c(-c3ccc(OC)c(O)c3)[nH]c2c1` yielded an IC50 in assay [1] of 3.7 µM. In addition, the GI50 amounted to 2.99 µM in the assay on DU-145, 0.283 µM in the assay with SK-OV-3 and 3.57 µM in the assay on NCI-H460. The inhibition on Tubulin (Homo sapiens) [2] was 19%.
In turn, `COc1ccc(-c2[nH]c3c(O)c(OC)ccc3c2C(=O)c2cc(OC)c(OC)c(OC)c2)cc1` showed an IC50 in assay [1] of 1 µM. Also, the GI50 was found to be 0.309 µM in the assay with DU-145, 0.264 µM with SK-OV-3 and 0.177 µM in the assay with NCI-H460. Moreover, the inhibition at Tubulin (Homo sapiens) [2] was 85%; on Tubulin (Homo sapiens) [3] it was 51%.
As for `COc1ccc(-c2[nH]c3c(OC)c(OC)ccc3c2C(=O)c2cc(OC)c(OC)c(OC)c2)cc1O`, in assay [1], the IC50 was 1.1 µM. Also, the GI50 came out at 0.0181 µM with DU-145, 0.0119 µM with SK-OV-3 and 0.992 µM in the assay with NCI-H460. Also, the inhibition stood at 67% on Tubulin (Homo sapiens) [2] and 31% on Tubulin (Homo sapiens) [3].
The compound `COc1ccc(-c2[nH]c3cc(O)ccc3c2C(=O)c2cc(OC)c(OC)c(OC)c2)cc1O` displayed an IC50 in assay [1] above 20 µM. For the same compound, the GI50 is 3.4 µM with DU-145, 2.17 µM in the assay on SK-OV-3 and 2.91 µM in the assay with NCI-H460.
`COc1ccc2c(C(=O)c3ccc(OC(F)(F)F)cc3)c(-c3ccc(OC)c(O)c3)[nH]c2c1`: the IC50 in assay [1] was above 20 µM. The GI50 with DU-145 amounted to 3.21 µM; in the assay on SK-OV-3 it was 3.05 µM; in the assay with NCI-H460 it was 2.35 µM.
Take `COc1ccc2c(C(=O)c3cc(F)c(F)c(F)c3)c(-c3ccc(OC)c(O)c3)[nH]c2c1`: the IC50 in assay [1] turned out to be 7.5 µM. Moreover, the concentration for 50% growth inhibition (GI50) is 10 µM with DU-145, 19.8 µM in the assay with SK-OV-3 and 5.54 µM in the assay with NCI-H460. The compound further showed an inhibition at Tubulin (Homo sapiens) [2] of 26%.
Consider `COc1ccc(/C=C\c2cc(OC)c(OC)c(OC)c2)cc1O` [COMBRETASTATIN A4], for which the GI50 in the assay with DU-145 is 0.00484 µM; with SK-OV-3 it was 0.00533 µM; in the assay with NCI-H460, 0.00449 µM.
Compound `COc1ccc2c(C(=O)c3ccc(F)cc3)c(-c3ccc(OC)c(O)c3)[nH]c2c1` registered an IC50 in assay [1] above 20 µM. Also, the figures for the concentration for 50% growth inhibition (GI50) with DU-145, in the assay on SK-OV-3 and in the assay with NCI-H460 were 10 µM, 15 µM and 49.6 µM, respectively.
Take `COc1ccc2c(C(=O)c3cccc([N+](=O)[O-])c3)c(-c3ccc(OC)c(O)c3)[nH]c2c1`: the IC50 in assay [1] came out at 19 µM. Also, the GI50 was determined as 7.11 µM in the assay with DU-145, 2.65 µM with SK-OV-3 and 15.7 µM with NCI-H460. This compound also showed an inhibition at Tubulin (Homo sapiens) [2] of 21%.
For the compound `COc1ccc(-c2[nH]c3cc(OC)c(OC)c(OC)c3c2C(=O)c2cc(OC)c(OC)c(OC)c2)cc1O`, the IC50 in assay [1] was above 20 µM. The GI50 turned out to be 28.3 µM in the assay on DU-145, 25.1 µM with SK-OV-3 and 41.8 µM in the assay with NCI-H460.
For `COc1ccc2c(C(=O)c3ccc([N+](=O)[O-])cc3)c(-c3ccc(OC)c(O)c3)[nH]c2c1`, in that order: above 20 µM, 8.16 µM, 21.1 µM and 16.8 µM.
